Measured values pooled from the literature.
Lines come from different studies, so protocols differ.
Target: Serine/threonine-protein kinase PLK4 (PLK4, Homo sapiens, UniProt O00444)
One construct used (O00444 1-970): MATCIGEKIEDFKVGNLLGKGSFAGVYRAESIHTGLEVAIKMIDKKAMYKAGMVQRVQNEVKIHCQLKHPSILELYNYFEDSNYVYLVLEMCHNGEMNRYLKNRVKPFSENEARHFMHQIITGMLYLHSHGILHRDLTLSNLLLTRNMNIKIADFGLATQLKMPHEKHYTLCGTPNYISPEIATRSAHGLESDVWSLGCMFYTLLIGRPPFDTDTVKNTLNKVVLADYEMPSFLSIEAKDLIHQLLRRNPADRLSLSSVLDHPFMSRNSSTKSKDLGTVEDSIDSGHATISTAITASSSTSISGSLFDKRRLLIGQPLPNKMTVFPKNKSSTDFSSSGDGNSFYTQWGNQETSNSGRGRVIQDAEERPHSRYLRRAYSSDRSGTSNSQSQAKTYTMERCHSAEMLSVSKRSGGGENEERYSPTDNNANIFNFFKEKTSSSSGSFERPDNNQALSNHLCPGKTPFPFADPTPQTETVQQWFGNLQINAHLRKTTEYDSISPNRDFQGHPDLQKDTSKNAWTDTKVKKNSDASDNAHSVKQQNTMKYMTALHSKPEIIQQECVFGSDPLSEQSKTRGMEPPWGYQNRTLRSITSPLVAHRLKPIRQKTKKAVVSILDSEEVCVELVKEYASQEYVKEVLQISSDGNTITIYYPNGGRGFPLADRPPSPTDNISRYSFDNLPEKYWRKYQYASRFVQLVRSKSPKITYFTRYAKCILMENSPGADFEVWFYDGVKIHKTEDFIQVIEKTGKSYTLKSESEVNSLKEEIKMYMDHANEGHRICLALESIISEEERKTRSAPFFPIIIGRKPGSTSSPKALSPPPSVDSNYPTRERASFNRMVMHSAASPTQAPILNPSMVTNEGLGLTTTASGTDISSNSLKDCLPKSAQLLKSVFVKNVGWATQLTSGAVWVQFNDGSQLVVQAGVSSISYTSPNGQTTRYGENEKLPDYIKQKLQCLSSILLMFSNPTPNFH

Structure (SMILES) | observed | action | method | tested at | measurement | value
Cc1ccc(C(=O)Nc2ccc(CN3CCN(C)CC3)c(C(F)(F)F)c2)cc1C#Cc1cnc2cccnn12 | enzyme activity | inhibitor | – | 23.5 nM | remaining activity | 84%
COc1cc2nccc(Oc3ccc(NC(=O)Nc4ccc(F)cc4F)c(F)c3)c2cc1OC | thermal stability | – | DSF | 10 µM | ΔTm | 5 to 10 °C
Cc1ccc(C(=O)NCc2ccsc2)cc1C#Cc1cn(C(C)C)c2ncnc(N)c12 | enzyme activity | inhibitor | – | 1 µM | activity vs control | 75%
COc1cc(Cl)c(C(=O)N[C@@H](CN[C@H]2CC[C@@H](N)CC2)Cc2ccc(C#N)cc2)cc1-c1ccc(CN[C@H](C)c2ccc(C)cc2)o1 | enzyme activity | inhibitor | – | 1 µM | remaining activity | 83%
Cc1sc(C(=O)NC2COC2)cc1-n1cc(NC(=O)Nc2c(F)cccc2Cl)cn1 | enzyme activity | inhibitor | – | 10 µM | remaining activity | 100%
CC(C)(O)[C@H]1CC[C@H](Nc2ccc3ncc(-c4cccc(C(F)(F)F)c4)n3n2)CC1 | enzyme activity | inhibitor | – | 1 µM | remaining activity | 101%
CN(C)c1ncnc(-c2ccc3nc(Nc4cc(CN5CCN(C(=O)CC(F)(F)F)CC5)ccn4)[nH]c3c2)c1Cl | cell-free assay | – | competition with immobilised ligand | 1 µM | remaining binding | 76%
CN1CC(Oc2cnc(C#N)cc2-c2ccn3nc(NC(=O)C4CC4)cc3c2)C1 | enzyme activity | inhibitor | – | 1 µM | inhibition | -5%
CC(C)(C)c1nc2c(s1)c1nc(N)ncc1c1ccc(NS(=O)(=O)c3c(F)cccc3F)c(F)c12 | enzyme activity | inhibitor | radiometric | 1 µM | remaining activity | 44%
O=C(Nc1cccnn1)N1CC(C/C=C/c2cncc(Oc3ccc(C(F)(F)F)cn3)n2)C1 | cell-free assay | – | competition with immobilised ligand | 1 µM | remaining binding | 98%
Nc1ncnc2occ(-c3ccc(NC(=O)Nc4cc(C(F)(F)F)ccc4F)cc3)c12 | cell-free assay | inhibitor | – | 20 µM | remaining signal | 0.55%
O=C(Nc1cnn(-c2csc(C(=O)NC3COC3)c2)c1)Nc1ccccc1Cl | enzyme activity | inhibitor | – | 5 µM | remaining activity | 88.2%
CC(C)(C)c1nc(-c2cccc(NS(=O)(=O)c3c(F)cccc3F)c2F)c(-c2ccnc(N)n2)s1 | enzyme activity | inhibitor | radiometric | 1 µM | remaining activity | 6%
